Reference: article PMC3356046 (Frontiers in Oncology, 2011)

Experiments:
[1] = ref Wang et al., 2006b, Mi et al., 2008; cited from earlier work
[2] = test system: BP3 human lymphoma cell line; experiment: Apoptosis, Annexin V-FITC and propidium iodide assay, BP3; assay type: cell-based
Method in brief: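 BP3 diffuse large B-cell lymphoma cells were grown in RPMI 1640 with 10% FBS and penicillin/streptomycin, then exposed to varying concentrations of test compound for 1 day. They were stained with FITC-Annexin V and propidium iodide and analysed by flow cytometry. Annexin V-negative/PI-negative cells were scored viable. Mean of two independent experiments ± SE.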

Row | Compound | oral MTD [1] | cytotoxic activity against BP3 cell lines [2]
1 | Cc1cc2c(C(C)C)c(O)c(O)c(C=O)c2c(O)c1-c1c(C)cc2c(C(C)C)c(O)c(O)c(C=O)c2c1O [(−) Gossypol] | ~50 mg/kg | –
2 | CN(C)CC[C@H](CSc1ccccc1)Nc1ccc(S(=O)(=O)NC(=O)c2ccc(N3CCN(Cc4ccccc4-c4ccc(Cl)cc4)CC3)cc2)cc1[N+](=O)[O-] [ABT-737] | – | no cytotoxic activity
